According to paper PMC4340355 (ACS Chemical Biology, 2014):
Like-named read-outs stand apart in the source and are kept apart here. Peptide text beside a SMILES is read from it. * marks the point of attachment. Cbz = O=C(OCc1ccccc1)*

Assays:
Type in all cases: biochemical
[1] = target: T1, chymotrypsin-like (ChL) activity of rabbit proteasome fraction II (Oryctolagus cuniculus, UniProt G1T4Q9); experiment: Inhibition of proteasome-catalyzed hydrolysis of ChL sensor ChL1–488
T1 sequence (G1T4Q9 1-263): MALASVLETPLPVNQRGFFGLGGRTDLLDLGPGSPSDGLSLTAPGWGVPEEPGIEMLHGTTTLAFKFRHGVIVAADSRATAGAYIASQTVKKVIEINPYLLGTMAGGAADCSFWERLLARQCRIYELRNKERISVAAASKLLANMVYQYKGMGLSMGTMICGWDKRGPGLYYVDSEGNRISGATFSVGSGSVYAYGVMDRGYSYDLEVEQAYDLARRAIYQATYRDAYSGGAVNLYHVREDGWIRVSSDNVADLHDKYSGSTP

[2] = target: T2, caspase-like (CaL) activity of rabbit proteasome fraction II (Oryctolagus cuniculus, UniProt A0A5F9DQW2); experiment: Inhibition of proteasome-catalyzed hydrolysis of CaL sensor CaL1–633
T2 sequence (A0A5F9DQW2 1-212): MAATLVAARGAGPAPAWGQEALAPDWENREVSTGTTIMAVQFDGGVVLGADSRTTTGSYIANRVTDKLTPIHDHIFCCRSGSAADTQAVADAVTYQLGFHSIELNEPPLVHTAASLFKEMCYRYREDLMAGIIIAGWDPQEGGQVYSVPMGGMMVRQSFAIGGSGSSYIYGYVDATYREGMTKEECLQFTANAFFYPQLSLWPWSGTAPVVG

[3] = test system: rabbit proteasome fraction II; experiment: Rate of proteolysis
How it was run: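 Fluorescence followed 2 h at RT. Rate came from a linear fit to the first 10% substrate consumption. FU were converted to μmol via overnight-spiked fold change and a standard line. No-enzyme controls were run. Values are mean ± SD of triplicates.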

[4] = target: yeast proteasome CaL mutant (Saccharomyces cerevisiae, UniProt P25043+P30656+P38624); experiment: Rate of sensor cleavage by yeast deficient lysate, CaL mutant
[5] = test system: proteasome

| IC50 [1] | IC50 [2] | proteolysis by the proteasome containing the mutation in the CaL subunit [4] | Compound | specific activity ([3]; 2.5 μM sensor) | specific activity ([3]; 5 μM sensor) | effect on TL activity ([5]; in the presence of CaL1–633) | reduction of the rate of proteolysis of ChL1–488 ([5]; in the presence of CaL1–633) | reduction of the rate of proteolysis of ChL1–488 ([5]; in the presence of TL1–550) | effect on CaL activity ([5]; in the presence of TL1–550) | enhancement of the rate of TL1–550 hydrolysis ([5]; when ChL1–488 is present) |
| --- | --- | --- | --- | --- | --- | --- | --- | --- | --- | --- |
| 0.62 ± 0.06 µM | 180 ± 150 µM | – | CC(C)C[C@@H](C=O)NC(=O)[C@H](CC(C)C)NC(=O)[C@H](CC(C)C)NC(=O)OCc1ccccc1 [MG132] (Cbz-Leu-Leu-Leu-aldehyde) | – | – | – | – | – | – | – |
| – | – | not proteolyzed | DyLight633–nLPnLDK(AB40) [CaL1–633] | 0.03 ± 0.001 nmol min^–1 mg^–1 enzyme | 0.02 ± 0.002 nmol min^–1 mg^–1 enzyme | reduced | – | – | – | – |
| – | – | – | FAM–HHSLK(AB40) [ChL1–488] | 0.22 ± 0.02 nmol min^–1 mg^–1 enzyme | 0.31 ± 0.03 nmol min^–1 mg^–1 enzyme | – | up to 90% | up to 50% | – | – |
| – | – | – | TAMRA–LRRK(AB40) [TL1–550] | 0.05 ± 0.003 nmol min^–1 mg^–1 enzyme | 0.06 ± 0.001 nmol min^–1 mg^–1 enzyme | – | – | – | impaired | up to 5 fold |
